Data: ChEMBL document CHEMBL4513216, “Probing the Open Global Health Chemical Diversity Library for Multistage-Active Starting Points for Next-Generation Antimalarials” (ACS Infect Dis, 2020)

Assay: Toxicity liver stage against HepG2, at 10uM
Type: cell-based
Design: test concentration 10 uM, cell line HepG2-A16-CD81EGFP
Conditions: human, HepG2-A16-CD81EGFP cells; read-out: INHIBITION
Method in brief: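 Uninfected HepG2-A16-CD81EGFP cells, 3 × 10^3 per well, 1536-well, plated on prespotted compound at 10 μM final, parasite-free screening media added to match infected plates; puromycin 10 μM positive, DMSO 0.5% negative; run in parallel with 48 h PbLuc assay at 37 °C, 5% CO2; viability by CellTiter-Glo luminescence, normalized to controls.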

Structure (SMILES) | cytotoxicity at 10 µM
Cc1nnsc1CN1C[C@H]2CC[C@@H](C1)N(Cc1ccccc1)C2 | 9.47%
Cc1nnc(NC(=O)N2CCCN(C3CCCC3)CC2)s1 | -3.16%
CCN1CC(C(=O)N2CCN(CCn3cccc3)CC2)CC1=O (stereo unspecified) | -3.64%
CN1CCCN(C(=O)c2cnsn2)c2cc(Cl)ccc21 | -7.34%
COC(=O)c1ccc(CNC(=O)CN2C[C@@H](NC(C)=O)[C@H](C(C)C)C2)o1 | -0.921%
Cc1cc(NC(=O)c2ccccc2Br)n(C)n1 | -6.61%
CCCN1CCN(Cc2cn(CCC(N)=O)c3ccccc23)CC1 | 4.7%
CC(C)c1noc(CCC(=O)N(CC2CCOC2)C2CC2)n1 (stereo unspecified) | 8.01%
CN(C)c1ncc(CNC(=O)Nc2ccccc2F)n1C | -46.9%
O=C([C@@H]1C[C@@H]2CCN(Cc3ccccn3)C[C@H]2O1)N1CCCO1 | 2.29%
CC(C)c1nnc(NCc2cc3n(n2)CCNC3)s1 | -2.11%
CC(NC(=O)Nc1cccnc1N1CCOCC1)c1ccncc1 (stereo unspecified) | 5.28%
Cn1cnc2c1C(COCC1CC1)CN(c1ncccn1)C2 (stereo unspecified) | 7.22%
Cc1nc(CN(C)Cc2cc3c(cc2OC(F)F)OCO3)oc1C | 2.22%
CCc1ccc(C(=O)NC(C)c2ccc(S(C)(=O)=O)c(F)c2)o1 (stereo unspecified) | 17.2%
CCN1CCN(S(=O)(=O)c2cc(C)c(C)cc2Br)CC1 | -9.74%
O=C(NC[C@H]1OC[C@@H](NCc2ccccc2F)[C@@H]1O)c1ccc(F)cc1 | -1.26%
Cc1cnn(C(C)C2CC2)c1NC(=O)c1ccc(Cn2cnnn2)cc1 (stereo unspecified) | -2.06%
Cc1ccc(N2CCc3ncnc(N(C)C)c3CC2)nn1 | -102%
Cc1nc(CN2CCCN(Cc3nccn3C(C)C)CC2)no1 | -1.91%
NC(=O)CN1CCC2(CC1)CC(=O)c1ccc3ccccc3c1O2 | 1.76%
CCCc1nc(C)cc(N2CCC3(CCC(=O)N(C4CC4)C3)CC2)n1 | -5.31%
Cc1ccc(C(=O)N2CCC3(CC2)CN(CCN(C)C)C(=O)O3)c(F)c1 | 7.46%

Structure (SMILES) | cytotoxicity at 10 µM
O=C(NCC1CCC2(CC1)OCCO2)c1ccncc1F | 14.4%
OC1CCN(Cc2cc3c(cc2Br)OCCO3)CC1 | 7.73%
Cc1nccn1-c1ccc(C(C)NCCC(C)C)cc1 (stereo unspecified) | 15.9%
Cc1nccn1CCN(C)C(=O)c1cn(CC2CCCCC2)nn1 | -1.84%
CS(=O)(=O)c1ccc(-c2ccccc2C(=O)O)cc1 | 0.238%
CC(C)(C)C(=O)NCc1cnn2ccccc12 | -10.6%
CCC1CCCN(C(=O)Cc2csc(-c3ncccn3)n2)C1 (stereo unspecified) | -5.15%
CCN(CC)CC[C@H]1CN(C(=O)CC(C)(C)C)CC[C@H]1CC(=O)O | -0.668%
CC(C)[C@H](NS(C)(=O)=O)C(=O)NCc1cc(-c2ccccc2)n[nH]1 | -8.94%
CO[C@H]1CN(C(=O)OC(C)(C)C)CC1NCc1cccn1C (stereo partly specified) | -44%
O=C(Nc1ccccc1)C1=NOC2(CCNCC2)C1 | 5.77%
CC1CS(=O)(=O)CCN1CCCc1ccc(C(F)(F)F)cc1 (stereo unspecified) | 0.715%
O=S(=O)(CCNCc1cc(O)c2cc(F)ccc2n1)N1CCCC1 | -39.5%
CC(c1ccccc1)n1cc2nc(N(C)C)[nH]cc-2c1=O (stereo unspecified) | -25.5%
Cc1n[nH]c(C2CN(C(=O)c3ccon3)CCO2)n1 (stereo unspecified) | -8.27%
O=C(NCc1nn(-c2ccccc2)c2c1CCC2)C1CC1 | -8.36%
COc1cccc(CCC2CCCN(C(=O)c3n[nH]c4c3CCC4)C2)c1 (stereo unspecified) | 4.48%
O=C(COc1coc(CN2CCCCC2)cc1=O)c1ccccc1 | 8.44%
Cc1cc(NC(=O)NCc2ccccc2OC(F)F)n(C)n1 | 2.29%
CCN(C(=O)CN1CCCC1c1ccc(OC)cc1)c1ccccc1C (stereo unspecified) | 0.623%
COCC(C)NC(=O)NCCCc1cc(N)n(-c2ccccc2)n1 (stereo unspecified) | -12.2%
CNS(=O)(=O)CC(=O)N(C1CCCC1)C1CC1 | -2.78%
Cc1cc(C)n(CC(C)NCCN2CCc3ccccc32)n1 (stereo unspecified) | -7.73%

Structure (SMILES) | cytotoxicity at 10 µM
CCN1Cc2ccccc2CC2(CCN(C)CC2)C1=O | 14.3%
Cc1cc(C)c2nc(CN3CCC(C#N)CC3)cc(O)c2c1 | 6.27%
C=C(C)COc1cccc(C(=O)NCCCc2nnn[nH]2)c1 | -0.531%
OCCCN1CCCC1c1ccc(Br)cc1 (stereo unspecified) | 2.94%
O=C(CN1CCC(c2ccnn2CCO)CC1)NCC1CC1 | -3.25%
Cc1ccc(C)c(CS(=O)(=O)CC(=O)N(C)Cc2cccc(F)c2)c1 | 4.42%
O=C(N[C@@H]1CN(c2ncccn2)C[C@@H]2CCCO[C@@H]21)c1cccnc1 | 11.4%
CN(C)C(=O)CO[C@@H]1CC[C@H]2[C@H]1OCCN2C(=O)C1CCOCC1 | -7.56%
CC(=O)N[C@@H](CC(C)C)C(=O)N1CCC(n2cc(CO)nn2)CC1 | 9.56%
CCc1nc(CN2CCCN(C(=O)CC3CCCC3)CC2)cs1 | -25.2%
O=C(c1ccc(Cl)cc1-n1cnnn1)N1CCC2(CC1)OCCO2 | 3.51%
CCCc1csc(-c2ccc(S(C)(=O)=O)cc2)n1 | -2.69%
CC(=O)NCCNC(=O)C1(Oc2cccnc2C)CCNCC1 | 3.24%
CC(Cn1cccn1)NS(=O)(=O)Cc1ccccc1 (stereo unspecified) | 6.8%
O=C(c1cnccn1)N1CCCC(Cc2cccc3ncccc23)C1 (stereo unspecified) | 12%
CC(C)C(=O)NC1CCN(Cc2cccc3c2OCCO3)CC1 | -0.818%
COCC(=O)N1CCC(Oc2cccc(C)c2)CC1 | -4.25%
CC(=O)N1CCOC(c2c(C(=O)O)sc3ccccc23)C1 (stereo unspecified) | 5.76%
Cc1ccc([C@@H]2CN(S(=O)(=O)c3cccs3)C[C@H]2N(C)C)cc1 | -3.12%
CCn1cc2[nH]c(OC)c(CNC(=O)C3CCCN(C)C3)cc-2c1=O (stereo unspecified) | 11.3%
COc1c(C2CCCN2C(=O)c2cc(Cl)c[nH]2)c(C)nn1C (stereo unspecified) | 4.6%
CCN(C(=O)CCc1ccc2[nH]ccc2c1)C1CC(=O)NC1=O (stereo unspecified) | -8.96%
CC(C)OCc1ccccc1CNC(=O)C(C)(C)C | -8.11%

Structure (SMILES) | cytotoxicity at 10 µM
CC(C#N)CN(C)C(=O)CCNC(=O)OCC(F)(F)F (stereo unspecified) | 3.89%
C1CC(CN2CCc3c(nnn3CC3CC3)C2COCC2CC2)C1 (stereo unspecified) | 7.61%
O=C(c1ccc(F)cc1F)N1CCN(C(=O)C2CCCCC2)CC1 | -0.876%
CC1=NOC(C(=O)N2CCC(O)(c3ccc4nc(C)ccc4c3)CC2)C1 (stereo unspecified) | 2.12%
CS(=O)(=O)N[C@@H]1CN(C(=O)c2cccnc2)[C@@H]2CCCO[C@@H]21 | -81.8%
Cc1cc(C(=O)NC2CCCN(c3ccccc3)C2=O)on1 (stereo unspecified) | 24.7%
COc1cccc(CN(C(=O)Nc2nncs2)C2CCC(O)CC2)c1 (stereo unspecified) | -0.67%
CCCc1ccc(CN2CCN(C(=O)CC(C)C)[C@@H]3CS(=O)(=O)C[C@@H]32)o1 | 5.31%
CCN(C)c1ncnc2c1CCN(C(=O)c1ccc(C)o1)CC2 | -0.796%
CN(Cc1ccsc1)C(=O)Nc1cccc(N2CCOC2=O)c1 | -12.9%
CCN1CCn2c(C)cnc2C12CCN(C(=O)c1cscn1)CC2 | 6.59%
CC(C)C[C@H](N)C(=O)N1CCSc2ccccc2C1 | 0.318%
CCC(CNC(=O)Nc1cnn(CC)c1)N1CCc2ccccc2C1 (stereo unspecified) | 4.72%
Cc1cnn(CC2CCCCN2C(=O)Cn2nc(C)c(Cl)c2C)c1 (stereo unspecified) | -6.24%
Cc1cc(C[C@@H]2COC[C@@H]2NC(=O)CCN2Cc3ccccc3C2)on1 | 3.86%
COCCOCC(=O)Nc1ccc(C)cc1F | -3.81%
CCc1cc(NCCc2cnccn2)n2nc(C)c(C)c2n1 | 5.18%
CC1CCN(c2nc3cn(-c4ccccc4)c(=O)c-3c[nH]2)CC1 | -12.6%
Cc1nc(CN(C)C2CCN(Cc3ccc(C(N)=O)cc3)C2)no1 (stereo unspecified) | -12.7%
Cc1nn(C)c(C)c1C(=O)NCc1cc(N(C)C)nc2ccccc12 | -1.08%
Fc1cccc(N2CCc3ncnc(N4CCOCC4)c3CC2)c1 | 9.49%
Cc1cc(C)n(Cc2cccc(C(=O)NCCN3CCOCC3)c2)n1 | -12.8%
FC(F)(F)c1cc(C2CCNCC2)nc(-c2ccsc2)n1 | 8.6%

Structure (SMILES) | cytotoxicity at 10 µM
Cc1[nH]c2ccccc2c1-c1ccnc(N[C@H](CO)CC(C)C)n1 | 0.97%
O=C(NCCN1CCCc2ccccc21)c1scnc1Cl | -3.41%
Cc1nn(C)c(NC(=O)C2SCCc3ccccc32)c1C (stereo unspecified) | 45.8%
O=C(O)C1(Cc2ccc(F)cc2F)CCCN(Cc2ccccn2)C1 (stereo unspecified) | 7.65%
CCCn1cc(C(=O)N2CCCC(Cc3nccs3)C2)cn1 (stereo unspecified) | -11.4%
CCO[C@@H]1CC[C@H]2[C@H]1OCCN2Cc1ccoc1 | -96.9%
O=C(Nc1ccc(Cl)cn1)C1CCN(CCc2ccccn2)CC1 | -6.55%
CCc1nc(CNc2ccc(C(=O)NCc3ccco3)cc2C)no1 | 2.4%
Cc1cc(CNCC2(O)CCOCC2)ccc1Br | -0.378%
Cc1cnn(CC2CN(Cc3nc(C)c4ccccc4n3)CCO2)c1 (stereo unspecified) | -35.6%
CCc1nnc2n1CCN(C(=O)c1cnn(C)c1C1CC1)C2 | -6.93%
O=C1N(Cc2cccc(F)c2)CCC12CCN(c1ccccn1)CC2 | -1.16%
C[S+]([O-])c1nncn1CC(=O)c1ccc(Br)cc1 (stereo unspecified) | 0%
Cc1n[nH]c2c1C(c1cccnc1)SCC(=O)N2 (stereo unspecified) | -7.46%
CC(C)c1nnc2n1CCN(CCC(=O)Nc1sccc1C#N)C2 | -25.8%
c1cncc(CN2CCO[C@H]3[C@H](OCCN4CCCC4)CC[C@@H]32)c1 | 3.36%
Cc1nc(C(Cc2ccsc2)NC(=O)CCN2CCOCC2)sc1C (stereo unspecified) | 7.04%
Cc1ccnc(NCCNC(=O)c2ccccc2NCC(=O)O)c1 | -12.7%
COCCCn1cnnc1CNC(=O)c1[nH]c2c(C)cc(C)cc2c1C | 5.22%
